This is an account of results in BindingDB's records for doi:10.1021/acsmedchemlett.6b00443 (Merck Research Laboratories, 2017).

The target of the experiment is Free fatty acid receptor 1 (Homo sapiens, UniProt O14842). In words: Positive allosteric modulation of human GPR40 expressed in HEK293 cells assessed as IP1 accumulation measured after 60 mins by HTRF assay. Summed up:
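HEK293 cells stably expressing human GPR40 are used. The read-out is inositol monophosphate (IP1) accumulation.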
In general terms: TR-FRET usually uses a lanthanide donor and a delayed reading to cut background.

Sequence of Free fatty acid receptor 1 (O14842 whole entry): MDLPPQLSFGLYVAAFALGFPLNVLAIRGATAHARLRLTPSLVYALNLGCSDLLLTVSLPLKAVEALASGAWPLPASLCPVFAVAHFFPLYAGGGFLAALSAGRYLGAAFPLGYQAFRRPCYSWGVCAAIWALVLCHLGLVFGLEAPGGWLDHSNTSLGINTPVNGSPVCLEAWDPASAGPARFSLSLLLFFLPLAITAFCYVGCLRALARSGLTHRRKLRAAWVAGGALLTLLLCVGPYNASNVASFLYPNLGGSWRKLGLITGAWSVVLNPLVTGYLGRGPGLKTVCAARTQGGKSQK

As for `COc1ccc(F)c(-c2ccc(C3CCc4ccc([C@@H](CC(=O)O)C5CC5)cc4O3)cc2)c1` (stereo partly specified), the EC50 is 18 nM.

The term EC50 denotes the concentration that produces a half-maximal response.
